We go through 2 compounds from ChEMBL document CHEMBL4190227, “Syntheses, toxicities and anti-inflammation of H2S-donors based on non-steroidal anti-inflammatory drugs” (Eur J Med Chem, 2017).

The species entered for series [1] is Danio rerio. The series is described as follows: Toxicity in AB zebrafish embryo assessed as reduction in hatching rate of embryos at 5 to 20 uM measured at 48 hrs post fertilization by dissecting light microscopic analysis. Type of series: organism-based. To be noted: in vivo. In outline: (§1)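 AB embryos exposed from 4 to 72 hpf to compound (0.5–20 μM) or DMF vehicle (1:1000), one embryo per well; hatch rate scored at 48 hpf; n=100 per group in three replicates; three independent experiments, mean ± SD.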

Series [2] relates to RAW264.7. Nature of the series: Antiinflammatory activity in mouse RAW264.7 cells assessed as increase in LPS-induced HO-1 expression incubated for 24 hrs post LPS induction by ELISA. The format is functional, cell-based. In outline: (§2)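 LPS (1 μg/mL) for 4 h, then compound at 10, 50, 100 μM for 24 h; cells lysed in RIPA, spun 12,000×g 10 min, protein normalised by BCA to 0.1 mg/mL; target (TNF-α, HO-1, IL-10 or COX-2) quantified by sandwich ELISA kit with mouse-specific polyclonal antibodies; four independent experiments.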

Series [3] deals with L02. The series is described as follows: Cytotoxicity against human LO2 cells assessed as reduction in cell survival after 24 hrs by MTT assay. The format is cell-based. Particulars: L02, 24 h.
For series [4], the species on record is Danio rerio. Nature of the series: Toxicity in AB zebrafish embryo assessed as reduction in embryonic spontaneous movement frequency per minute at 0.5 uM measured at 24 hrs post fertilization by stereoscopic dissecting light microscopic analysis. Type of series: organism-based. To be noted: in vivo. In outline: (§3)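 AB embryos exposed from 4 to 24 hpf to compound (0.5–20 μM) or DMF vehicle (1:1000); ten embryos per group chosen randomly; spontaneous movement recorded under stereoscopic dissecting microscope, frequency per min counted at 24 hpf; three independent experiments, mean ± SD.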

The test system of series [5] is RAW264.7. Nature of the series: Inhibition of LPS-induced COX2 expression in mouse RAW264.7 cells at 10 to 100 uM incubated for 24 hrs post LPS induction by ELISA. The format is functional, cell-based. In outline: as §2
For series [6], the species on record is Danio rerio. The series is described as follows: Toxicity in AB zebrafish embryo assessed as effect on hatching rate of embryos at 0.5 to 1 uM measured at 48 hrs post fertilization by dissecting light microscopic analysis. The format is organism-based. To be noted: in vivo. The method in brief: as §1
Series [7] is filed under the species Danio rerio. The series is described as follows: Toxicity in AB zebrafish embryo assessed as reduction in hatching rate of embryos measured at 48 hrs post fertilization by dissecting light microscopic analysis. Particulars: in vivo. Type of series: organism-based. In outline:
as §1

For series [8], the species on record is Danio rerio. Nature of the series: Toxicity in AB zebrafish embryo assessed as reduction in number of embryos alive at 120 hrs post fertilization by dissecting light microscopic analysis. The format is organism-based. To be noted: in vivo. The method in brief:
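Wild-type AB embryos, 100 per group split into three replicates, one per well in 200 μL test solution, plates sealed; DMF vehicle control (1:1000); mortality recorded at 24–168 hpf intervals; three independent experiments, mean ± SD.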

Series [9] deals with RAW264.7. The series is described as follows: Antiinflammatory activity in mouse RAW264.7 cells assessed as increase in IL10 levels at 10 to 100 uM measured after 24 hrs in absence of LPS by ELISA. The format is functional, cell-based. The method in brief: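 Macrophages exposed 24 h to 10, 50, 100 μM without LPS; lysates (RIPA, 12,000×g spin) normalised by BCA to 0.1 mg/mL protein; IL-10 measured by mouse-specific sandwich ELISA kit; four independent experiments, mean ± SD.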

The test system of series [10] is RAW264.7. Nature of the series: Antiinflammatory activity in mouse RAW264.7 cells assessed as increase in LPS-induced HO-1 expression at 100 uM incubated for 24 hrs post LPS induction by ELISA relative to contol. Type of series: functional. The method in brief: as §2
For series [11], the species on record is Danio rerio. The series is described as follows: Effect on locomotor activity in wild type AB zebrafish larvae assessed as decrease in total swimming distance at 10 uM measured for 5 mins at 144 hrs post fertilization by visible light test. Particulars: in vivo. The format is ADME, organism-based.
Series [12] relates to RAW264.7. Nature of the series: Antiinflammatory activity in mouse RAW264.7 cells assessed as increase in LPS-induced IL10 levels at 10 to 100 uM incubated for 24 hrs post LPS induction by ELISA. The format is functional, cell-based. The method in brief:
as §2

The target of series [13] is T1, Nitric oxide synthase, inducible (Mus musculus) (UniProt P29477).
T1 sequence (whole entry): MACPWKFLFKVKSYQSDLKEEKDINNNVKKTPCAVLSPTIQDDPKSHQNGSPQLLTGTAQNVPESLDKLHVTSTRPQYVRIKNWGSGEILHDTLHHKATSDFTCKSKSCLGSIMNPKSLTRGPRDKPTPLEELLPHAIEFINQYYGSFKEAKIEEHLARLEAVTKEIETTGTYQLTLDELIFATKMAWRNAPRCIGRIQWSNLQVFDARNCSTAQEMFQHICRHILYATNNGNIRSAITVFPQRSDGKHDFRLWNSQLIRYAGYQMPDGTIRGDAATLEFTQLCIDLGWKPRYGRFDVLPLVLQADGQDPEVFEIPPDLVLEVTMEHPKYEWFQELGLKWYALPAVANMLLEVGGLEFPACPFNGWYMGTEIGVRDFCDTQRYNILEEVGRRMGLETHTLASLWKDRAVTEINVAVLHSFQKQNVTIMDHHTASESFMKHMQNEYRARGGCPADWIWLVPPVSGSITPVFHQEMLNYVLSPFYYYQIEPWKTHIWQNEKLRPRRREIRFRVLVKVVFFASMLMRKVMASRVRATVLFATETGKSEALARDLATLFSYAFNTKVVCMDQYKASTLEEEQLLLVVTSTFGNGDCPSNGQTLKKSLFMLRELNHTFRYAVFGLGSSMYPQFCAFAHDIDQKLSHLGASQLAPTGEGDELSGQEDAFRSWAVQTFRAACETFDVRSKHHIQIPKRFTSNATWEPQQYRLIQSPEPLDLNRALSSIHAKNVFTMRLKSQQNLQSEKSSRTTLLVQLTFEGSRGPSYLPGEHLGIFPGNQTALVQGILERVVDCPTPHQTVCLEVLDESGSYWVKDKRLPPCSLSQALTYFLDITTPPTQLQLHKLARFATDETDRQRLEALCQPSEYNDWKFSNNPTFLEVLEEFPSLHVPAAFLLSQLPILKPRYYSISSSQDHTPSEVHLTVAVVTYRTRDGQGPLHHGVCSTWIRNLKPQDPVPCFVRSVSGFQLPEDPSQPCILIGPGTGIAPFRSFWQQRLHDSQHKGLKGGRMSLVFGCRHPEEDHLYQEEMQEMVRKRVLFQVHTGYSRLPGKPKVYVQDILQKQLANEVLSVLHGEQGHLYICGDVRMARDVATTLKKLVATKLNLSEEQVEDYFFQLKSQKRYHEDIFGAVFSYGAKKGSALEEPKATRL
Nature of the series: Inhibition of iNOS in mouse RAW264.7 cells assessed as reduction in LPS-induced NO production administered for 24 hrs post LPS induction by Griess method. Type of series: cell-based. The method in brief:
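RAW264.7 cells stimulated with LPS 1 μg/mL for 4 h, then compound (10, 50, 100 μM) for 24 h; culture medium reacted with Griess reagents I and II, absorbance 570 nm; nitrite from sodium nitrite standard curve (0–100 μM in medium); four independent experiments, mean ± SD.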

For series [14], the species on record is Danio rerio. Nature of the series: Effect on locomotor activity in wild type AB zebrafish larvae assessed as decrease in total swimming distance at 0.5 to 1 uM measured for 5 mins at 144 hrs post fertilization by visible light test. The format is ADME, organism-based. To be noted: in vivo.
For series [15], the species on record is Danio rerio. The series is described as follows: Toxicity in AB zebrafish embryo assessed as reduction in embryonic spontaneous movement frequency per minute measured at 24 hrs post fertilization by stereoscopic dissecting light microscopic analysis. Type of series: organism-based. Particulars: in vivo. In outline:
as §3

The subject of series [16] is RAW264.7. Nature of the series: Antiinflammatory activity in mouse RAW264.7 cells assessed as reduction in LPS-induced TNFalpha levels incubated for 24 hrs post LPS induction by ELISA. Type of series: functional, cell-based. The method in brief:
as §2

pIC50: −log10 of the molar value. The source made the active and inactive calls. The rule behind the calls is not given here. A value given as a limit tells only on which side of the number the result lay.

For the compound `CC(C)Cc1ccc(C(C)C(=O)Oc2ccc(C(N)=S)cc2)cc1` (configuration not stated), the Activity result in series [1] is “Toxic”; in series [2], “Dose-dependent effect”; in series [4] it was “Non-Toxic”; in series [6], “Non-Toxic”; in series [7] it was “Dose-dependent effect”; in series [8], “Dose-dependent effect”. For the same compound, the Activity result in series [11] was “Toxic”; in series [14] it was “Non-Toxic”; in [15], “Dose-dependent effect”; in series [16], “Dose-dependent effect”. For the same compound, the pIC50 in series [3] is 3.66. Further, in series [5], the inhibition entry was “Active”. Moreover, the outcome in series [9] and in [12] was Active. The “fold change (FC)” value in series [10] was more than 3. Further, the inhibition result in series [13] was “Dose-dependent effect”.

In the case of `CC(=O)Nc1ccc(OC(=O)CCCCC2CCSS2)cc1` (configuration not stated), the Activity entry is “Toxic” in series [1]; “Dose-dependent effect” in [2]; “Non-Toxic” in [4]; “Non-Toxic” in series [6]; “Dose-dependent effect” in series [7]; “Dose-dependent effect” in series [8]. For the same compound, the Activity result in series [11] was “Toxic”; in series [14], “Non-Toxic”; in series [15], “Dose-dependent effect”; in series [16], “Dose-dependent effect”. Also, the pIC50 in [3] was 2.75. In addition, the inhibition entry in series [5] was “Active”. Moreover, the outcome in series [9] and in series [12] was Active. For the same compound, the “fold change (FC)” value in series [10] was “<=2”. Besides, in series [13], the inhibition result is “Dose-dependent effect”.
